The results in this text go back to ChEMBL document CHEMBL1144404, “Aminoimidazolylmethyluracil analogues as potent inhibitors of thymidine phosphorylase and their bioreductive nitroimidazolyl prodrugs” (J Med Chem, 2005).

As a reminder, the IC50 is the concentration that gives 50% inhibition. In general, half-life refers to how long it takes for the measured level to halve. A higher half-life goes with slow loss. The Cmax is the peak of the concentration-time curve. In general, Tmax refers to the time at which the peak concentration occurs. For orientation: clearance means the rate of elimination divided by the concentration. The low end stands for inefficient removal, the high end for efficient removal.

The target in data set [1] is T1, Thymidine phosphorylase (Homo sapiens, UniProt P19971).
T1 sequence (P19971 whole entry): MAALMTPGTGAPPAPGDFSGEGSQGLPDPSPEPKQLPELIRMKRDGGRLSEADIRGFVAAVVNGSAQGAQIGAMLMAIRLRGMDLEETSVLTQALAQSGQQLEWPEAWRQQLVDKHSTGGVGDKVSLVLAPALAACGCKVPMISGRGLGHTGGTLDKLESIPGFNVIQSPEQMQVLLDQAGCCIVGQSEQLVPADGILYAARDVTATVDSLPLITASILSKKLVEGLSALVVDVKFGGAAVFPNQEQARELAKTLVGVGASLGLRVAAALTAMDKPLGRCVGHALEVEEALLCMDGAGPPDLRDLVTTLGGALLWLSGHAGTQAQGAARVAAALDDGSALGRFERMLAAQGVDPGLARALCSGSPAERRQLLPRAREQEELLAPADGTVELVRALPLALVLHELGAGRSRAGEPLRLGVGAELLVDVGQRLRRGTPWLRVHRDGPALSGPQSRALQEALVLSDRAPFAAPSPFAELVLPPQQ
The experiment in a line: Inhibitory concentration against human thymidine phosphorylase.

For data set [2], the target named is Thymidine phosphorylase (Escherichia coli K-12, UniProt P07650). The experiment in a line: Inhibitory concentration against thymidine phosphorylase of Escherichia coli.
Sequence of Thymidine phosphorylase (Escherichia coli K-12, UniProt P07650) (P07650 whole entry): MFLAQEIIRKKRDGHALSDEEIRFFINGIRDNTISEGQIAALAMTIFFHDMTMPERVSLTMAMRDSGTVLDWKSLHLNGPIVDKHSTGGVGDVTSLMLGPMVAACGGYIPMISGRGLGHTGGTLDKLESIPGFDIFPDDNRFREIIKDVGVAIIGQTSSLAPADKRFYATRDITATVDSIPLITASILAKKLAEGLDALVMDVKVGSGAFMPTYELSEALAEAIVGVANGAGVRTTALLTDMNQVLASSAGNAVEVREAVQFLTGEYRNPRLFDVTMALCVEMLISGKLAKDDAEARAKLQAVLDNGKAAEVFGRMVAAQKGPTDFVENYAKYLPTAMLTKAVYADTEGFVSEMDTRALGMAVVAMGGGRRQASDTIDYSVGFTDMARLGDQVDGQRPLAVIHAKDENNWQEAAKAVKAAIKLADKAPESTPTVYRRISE
The nature of data set [3]: Bioavailability in mouse (dose 10 mg/kg i.p.). As to conditions: in vivo, ip; call rule not given here. The class given is ADME, organism-based. A digest of the protocol: (§1)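 Mice given a single dose by ip (10 mg/kg), oral (20 mg/kg) or iv (2 mg/kg) route. Blood sampled over 24 h after dosing; plasma analysed for parent compound. PK parameters (Cmax, Tmax, AUC, T1/2, F, C0, Cl, Vdss) derived from plasma concentration-time profiles.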

The nature of data set [4]: Bioavailability in mouse (dose 20 mg/kg p.o.). As to conditions: in vivo, po. The class given is ADME, organism-based. The essentials: as §1
A short description of data set [5]: Bioavailability in mouse (dose 2 mg/kg i.v.). As to conditions: in vivo, iv. The class given is ADME, organism-based. The essentials:
as §1

The nature of data set [6]: Half-life was measured in mice after oral administration of 20 mg/kg. The class given is ADME, organism-based. Set-up: dose 20 mg/kg, route oral. As to conditions: mouse, in vivo. The essentials: as §1
Data set [7] is described as follows: Area under concentration-time curve for the compound was measured in mice after oral administration of 20 mg/kg. The class given is ADME, organism-based. The arrangement: dose 20 mg/kg, route oral. As to conditions: mouse, in vivo. A digest of the protocol:
as §1

Data set [8] is described as follows: Maximum plasma concentration in mice after intraperitoneal administration of 10 mg/kg. As to conditions: mouse, ip. The arrangement: dose 10 mg/kg, route intraperitoneal. It is filed as ADME, organism-based. The essentials:
as §1

A short description of data set [9]: Steady state volume of distribution was measured in mice after intravenous administration of 2 mg/kg. The class given is ADME, organism-based. As to conditions: mouse, in vivo, read-out: Vdss. The arrangement: dose 2 mg/kg, route intravenous. The essentials: as §1
Data set [10] can be described thus: Area under concentration-time curve for the compound was measured in mice after intravenous administration of 2 mg/kg. The class given is ADME, organism-based. Set-up: dose 2 mg/kg, route intravenous. As to conditions: mouse, in vivo. A digest of the protocol: as §1
Data set [11] can be described thus: Maximum time to attain Cmax in mice after intraperitoneal administration of 10 mg/kg. As to conditions: mouse, in vivo, ip. The arrangement: dose 10 mg/kg, route intraperitoneal. It is filed as ADME, organism-based. The essentials:
as §1

Data set [12] is described as follows: Half-life was measured in mice after intraperitoneal administration of 10 mg/kg. The arrangement: dose 10 mg/kg, route intraperitoneal. As to conditions: mouse, in vivo, ip. The class given is ADME, organism-based. A digest of the protocol:
as §1

A short description of data set [13]: Clearance at time 0 was measured in mice after intravenous administration of 2 mg/kg. It is filed as ADME, organism-based. Set-up: dose 2 mg/kg, route intravenous. As to conditions: mouse, in vivo. A digest of the protocol:
as §1

The nature of data set [14]: Half-life was measured in mice after intravenous administration of 2 mg/kg. The class given is ADME, organism-based. The arrangement: dose 2 mg/kg, route intravenous. As to conditions: mouse, in vivo. A digest of the protocol: as §1
The nature of data set [15]: Maximum plasma concentration in mice after oral administration of 20 mg/kg. The class given is ADME, organism-based. The arrangement: dose 20 mg/kg, route oral. As to conditions: mouse. The essentials: as §1
The nature of data set [16]: Area under concentration-time curve for the compound was measured in mice after intraperitoneal administration of 10 mg/kg. It is filed as ADME, organism-based. Set-up: dose 10 mg/kg, route intraperitoneal. As to conditions: mouse, in vivo, ip. The essentials: as §1
Data set [17] in a line: Concentration at time 0 was measured in mice after intravenous administration of 2 mg/kg. The class given is ADME, organism-based. Set-up: dose 2 mg/kg, route intravenous. As to conditions: mouse, in vivo. The essentials: as §1
A short description of data set [18]: Maximum time to attain Cmax in mice after oral administration of 20 mg/kg. It is filed as ADME, organism-based. The arrangement: dose 20 mg/kg, route oral. As to conditions: mouse, in vivo. A digest of the protocol: as §1
A short description of data set [19]: Maximum concentration was measured in mice after intraperitoneal administration of 10 mg/kg. The class given is ADME, organism-based. The arrangement: dose 10 mg/kg, route intraperitoneal. As to conditions: mouse, in vivo, ip. The essentials:
as §1

`O=c1[nH]c(Cn2cnc([N+](=O)[O-])c2)c(Cl)c(=O)[nH]1`: the IC50 came out at 200 µM on Thymidine phosphorylase [1] and 7 µM against Thymidine phosphorylase [2].

Turning to `O=[N+]([O-])c1cn(Cc2cc(O)nc(O)n2)cn1`, the values for the IC50 at Thymidine phosphorylase [1] and on Thymidine phosphorylase [2] were 500 µM and 13.8 µM, respectively.

Compound `Nc1c[n+](Cc2nc(O)nc(O)c2Br)c[nH]1` showed a half-inhibitory concentration (IC50) against Thymidine phosphorylase [2] of 6.5 µM.

For the compound `Nc1c[n+](Cc2cc(O)nc(O)n2)c[nH]1`, the 50% inhibitory concentration (IC50) worked out at 143 µM on Thymidine phosphorylase [1] and 101 µM against Thymidine phosphorylase [2].

Turning to `Nc1[nH]cc[n+]1Cc1[nH]c(=O)[nH]c(=O)c1Br`, the values for the bioavailability in data set [3] and in data set [4] were 103% and 33%, respectively. The F result in data set [5] is listed as “Not Active”. The half-life is 132 min in data set [6], 60 min in data set [12] and 12 min in [14]. Further, the AUC in data set [7] amounted to 0.968 µg/h/mL; in data set [10], 0.292 µg/h/mL; in data set [16], 1.505 µg/h/mL. Moreover, the results for the Cmax in data set [8] and in data set [15] were 5080 ng/mL and 350 ng/mL, respectively. Besides, in [9], the Vd came out at 1.3 L/kg. The time to peak (Tmax) in data set [11] was 5 min; in [18] it was 60 min. Besides, the clearance in data set [13] is > 72 mL/min/kg. For the same compound, in [17], the C0 stood at 3750 ng/mL.

For `O=c1[nH]c(Cn2cnc([N+](=O)[O-])c2)c(Br)c(=O)[nH]1`, the IC50 was 181 µM at Thymidine phosphorylase [1] and 6.6 µM at Thymidine phosphorylase [2].

As for `Nc1c[n+](Cc2nc(O)nc(O)c2Cl)c[nH]1`, at Thymidine phosphorylase [2], the IC50 was 7.3 µM.

For `Cl.N=C1CCCN1Cc1[nH]c(=O)[nH]c(=O)c1Cl` [TIPIRACIL HYDROCHLORIDE], the bioavailability in data set [3] was > 100%; in [4] it was 52%. In addition, in [5], the F result is reported as “Not Active”. The half-life is 102 min in [6], 48 min in data set [12] and 6 min in data set [14]. The AUC in [7] came out at 0.99 µg/h/mL; in data set [10], 0.19 µg/h/mL; in data set [16], 1.658 µg/h/mL. The Vd in data set [9] came to 2.1 L/kg. Further, the figures for the time to peak (Tmax) in [11] and in data set [18] were 4.98 min and 60 min, respectively. Further, in data set [13], the clearance is > 72 mL/min/kg. The Cmax in [19] came to 4450 ng/mL; in data set [15], 391 ng/mL. The compound also came in with a C0 in data set [17] of 942 ng/mL.
